ChEMBL document CHEMBL1137196, “Non-peptide oxytocin agonists” (Bioorg Med Chem Lett, 2004)

Columns and labels:
Oxytocin receptor = target: T1, Oxytocin receptor (Homo sapiens, UniProt P30559); test: Effective concentration for human Oxytocin receptor
T1 sequence (P30559 whole entry): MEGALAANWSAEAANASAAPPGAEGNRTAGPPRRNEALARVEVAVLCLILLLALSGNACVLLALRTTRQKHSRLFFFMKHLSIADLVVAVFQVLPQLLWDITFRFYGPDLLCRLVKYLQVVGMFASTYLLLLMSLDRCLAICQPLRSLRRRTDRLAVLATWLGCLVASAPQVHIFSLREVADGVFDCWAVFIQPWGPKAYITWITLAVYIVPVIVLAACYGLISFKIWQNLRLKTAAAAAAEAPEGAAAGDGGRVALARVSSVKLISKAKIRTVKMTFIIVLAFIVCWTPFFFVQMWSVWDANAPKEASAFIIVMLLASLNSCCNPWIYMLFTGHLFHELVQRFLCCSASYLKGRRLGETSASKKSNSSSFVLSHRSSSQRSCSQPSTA
Summary of the method: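 CHO cells kept in phenol red-free DMEM with penicillin and 10% foetal calf serum, dual-transfected with human OT receptor and NFAT-luciferase constructs, then grown 24 h at 37°C/5% CO2 before and after plating. Compounds were diluted from 10 mM DMSO stocks (0.1% DMSO final). Luciferase was read after 5 h at 37°C. EC50 came from a 4-parameter logistic fit; mean ± SD (n≥3), or mean ± range where n=2.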

Vasopressin V2 receptor = Vasopressin V2 receptor (Homo sapiens, UniProt P30518); test: Effective concentration for human Vasopressin V2 receptor
Vasopressin V2 receptor, sequence (P30518 whole entry): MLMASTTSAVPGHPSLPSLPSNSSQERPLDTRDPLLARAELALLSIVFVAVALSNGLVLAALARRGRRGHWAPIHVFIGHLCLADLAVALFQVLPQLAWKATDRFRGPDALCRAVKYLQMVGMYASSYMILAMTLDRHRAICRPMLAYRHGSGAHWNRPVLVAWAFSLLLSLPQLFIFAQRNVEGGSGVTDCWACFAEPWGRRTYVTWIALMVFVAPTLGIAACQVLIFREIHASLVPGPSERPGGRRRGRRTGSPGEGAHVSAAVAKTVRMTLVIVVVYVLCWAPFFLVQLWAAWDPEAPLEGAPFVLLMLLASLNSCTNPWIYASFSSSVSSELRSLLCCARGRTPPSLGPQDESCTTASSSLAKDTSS
Summary of the method: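 293 cells in phenol red-free DMEM with penicillin and 10% foetal calf serum were dual-transfected with V2 receptor and CRE-luciferase constructs, then grown 24 h at 37°C/5% CO2 before and after plating. Compounds came from 10 mM DMSO stocks (0.1% DMSO final). Luciferase was measured after 5 h at 37°C. EC50 from a 4-parameter logistic fit; mean ± SD (n≥3), or mean ± range where n=2.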

[1] = target: Oxytocin receptor (Homo sapiens) (UniProt P30559); test: Agonist activity against Oxytocin receptor relative to oxytocin at 3 uM

SMILES	EC50 (Oxytocin receptor)	EC50 (Vasopressin V2 receptor)	Relativity [1]
CO[C@@H]1C[C@@H](C(=S)N2CCC(N3CCCC3)CC2)N(C(=O)NCc2ccc(C(=O)N3CCCCc4sccc43)cc2Cl)C1	480 nM	100 nM	–
Cc1cc(C(=O)N2CCCCc3ccccc32)ccc1CNC(=O)NCC(=O)N(C)C	–	–	33%
Cc1cc(C(=O)N2Cc3cnn(C)c3Nc3ccccc32)ccc1CNC(=O)N1CCC[C@H]1C(=S)N1CCCN(C)CC1	33 nM	850 nM	–
CO[C@@H]1C[C@@H](C(=O)NCCc2ccccn2)N(C(=O)NCc2ccc(C(=O)N3CCCCc4sccc43)cc2Cl)C1	1500 nM	570 nM	–
CO[C@@H]1C[C@@H](C(=O)N2CCC(N3CCCC3)CC2)N(C(=O)NCc2ccc(C(=O)N3CCCCc4sccc43)cc2Cl)C1	2300 nM	1100 nM	–
Cc1ccn(-c2ccc(C(=O)N3Cc4cccn4Cc4ccccc43)c(Cl)c2)n1	–	–	< 10%
CC(C)NC(=O)C[C@H]1CCCN(C(=O)c2ccc(N3CCCC3)cc2Cl)c2ccccc21	–	–	< 10%
Cc1cc(C(=O)N2CCCCc3sccc32)ccc1CNC(=O)N1CCC[C@H]1C(=S)N1CCCN(C)CC1	640 nM	890 nM	–

The remaining lines, values ahead:

EC50 (Oxytocin receptor)	EC50 (Vasopressin V2 receptor)	Relativity [1]	SMILES
430 nM	230 nM	–	CO[C@@H]1C[C@@H](C(=S)N2CCCN(C)CC2)N(C(=O)NCc2ccc(C(=O)N3CCCCc4sccc43)cc2Cl)C1
470 nM	200 nM	–	CO[C@@H]1C[C@@H](C(=S)NCCc2ccccn2)N(C(=O)NCc2ccc(C(=O)N3CCCCc4sccc43)cc2Cl)C1
810 nM	1800 nM	–	CN1CCCN(C(=S)[C@@H]2CCCN2C(=O)NCc2ccc(C(=O)N3CCCCc4sccc43)cc2Cl)CC1
2200 nM	1200 nM	–	CO[C@@H]1C[C@@H](C(=O)N2CCC(N3CCCCC3)CC2)N(C(=O)NCc2ccc(C(=O)N3CCCCc4sccc43)cc2Cl)C1
2800 nM	1300 nM	–	CO[C@@H]1C[C@@H](C(=O)N2CCCN(C)CC2)N(C(=O)NCc2ccc(C(=O)N3CCCCc4sccc43)cc2Cl)C1
> 10000 nM	1800 nM	–	CO[C@@H]1C[C@@H](C(=O)NCCN(C)C)N(C(=O)NCc2ccc(C(=O)N3CCCCc4sccc43)cc2Cl)C1
